Data from BindingDB's records for doi:10.1016/j.bmc.2008.10.090 (Virginia Polytechnic Institute and State University, 2009).

Columns and labels:
[1] = target: T1, Dual specificity protein phosphatase 1 (Mus musculus, UniProt P28563); test: Inhibition of histidine-tagged mouse MKP1 catalytic domain expressed in […]
T1 sequence (P28563 whole entry): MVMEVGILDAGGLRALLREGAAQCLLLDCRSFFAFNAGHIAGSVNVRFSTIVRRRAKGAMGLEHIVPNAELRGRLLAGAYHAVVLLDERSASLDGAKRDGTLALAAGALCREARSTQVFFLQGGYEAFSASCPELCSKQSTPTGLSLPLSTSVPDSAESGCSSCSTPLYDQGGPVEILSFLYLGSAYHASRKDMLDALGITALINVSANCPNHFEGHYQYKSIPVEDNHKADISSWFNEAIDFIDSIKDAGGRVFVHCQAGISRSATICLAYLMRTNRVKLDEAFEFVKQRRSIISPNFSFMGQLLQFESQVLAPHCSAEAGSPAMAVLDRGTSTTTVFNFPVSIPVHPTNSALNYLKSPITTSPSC

[2] = target: T2, M-phase inducer phosphatase 2 (Homo sapiens, UniProt P30305); test: Inhibition of histidine-tagged human recombinant Cdc25B catalytic domain expressed in Escherichia coli
T2 sequence (P30305 whole entry): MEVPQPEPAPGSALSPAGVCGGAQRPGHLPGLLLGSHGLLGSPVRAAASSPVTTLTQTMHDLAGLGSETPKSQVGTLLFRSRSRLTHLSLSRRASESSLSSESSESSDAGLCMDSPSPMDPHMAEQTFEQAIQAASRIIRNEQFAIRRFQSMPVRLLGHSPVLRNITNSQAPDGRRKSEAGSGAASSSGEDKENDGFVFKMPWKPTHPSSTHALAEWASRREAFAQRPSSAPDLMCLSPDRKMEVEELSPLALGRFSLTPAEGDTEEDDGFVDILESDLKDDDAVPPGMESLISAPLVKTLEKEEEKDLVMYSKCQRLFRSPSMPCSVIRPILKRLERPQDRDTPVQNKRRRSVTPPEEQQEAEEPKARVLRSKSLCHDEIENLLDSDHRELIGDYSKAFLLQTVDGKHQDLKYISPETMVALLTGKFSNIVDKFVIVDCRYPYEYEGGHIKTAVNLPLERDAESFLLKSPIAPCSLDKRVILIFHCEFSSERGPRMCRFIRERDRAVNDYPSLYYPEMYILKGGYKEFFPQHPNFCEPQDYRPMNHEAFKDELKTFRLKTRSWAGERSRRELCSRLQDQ

[3] = target: T3, Dual specificity protein phosphatase 6 (Rattus norvegicus, UniProt Q64346); test: Inhibition of histidine-tagged rat recombinant MKP3 catalytic domain expressed in Escherichia coli BL21(DE3)
T3 sequence (Q64346 whole entry): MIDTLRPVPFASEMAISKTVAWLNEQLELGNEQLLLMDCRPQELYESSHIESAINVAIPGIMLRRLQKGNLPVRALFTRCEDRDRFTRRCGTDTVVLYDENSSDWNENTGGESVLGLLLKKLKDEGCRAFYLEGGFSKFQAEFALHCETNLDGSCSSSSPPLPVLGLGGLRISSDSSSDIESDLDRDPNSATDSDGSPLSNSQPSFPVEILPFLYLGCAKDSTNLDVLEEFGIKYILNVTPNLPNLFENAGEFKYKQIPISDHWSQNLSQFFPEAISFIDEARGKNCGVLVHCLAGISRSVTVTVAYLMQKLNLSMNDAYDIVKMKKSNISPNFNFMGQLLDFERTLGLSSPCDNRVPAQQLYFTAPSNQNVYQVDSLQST
Outline: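 Recombinant MKP-3 was expressed from a bacterial plasmid. Phosphatase activity was read from O-methyl fluorescein phosphate hydrolysis in a 25 μL final mixture, incubated 20 or 60 min at ambient temperature. Product fluorescence was read at excitation 485 nm and emission 530 nm. IC50 came from at least six inhibitor concentrations.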

IC50 [1] [µM]	IC50 [2] [µM]	IC50 [3] [µM]	Compound
> 50	> 50	> 50	Cc1c(NCC=O)c(O)c2ccccc2c1O [2-(2-hydroxyethylamino)-3-methylnaphthalene-1,4-dione]
> 50	> 50	> 50	O=CCNc1cc(O)c2ccccc2c1O [2-(2-hydroxyethylamino)naphthalene-1,4-dione]
